# Data as given in PMC4714695 (Cancer Science, 2015).
# Columns and labels:
# [1] = test system: Japanese patients with acute myeloid leukemia; test: Best response and remission duration; type: in vivo, human
# Procedure, shortened: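 Same patients and dosing: 2-h IV infusion on days 1 and 15 of 28-day cycles, at 350, 400 or 450 mg. Best response (CR, CRi, PR) and remission duration judged by International Working Group and European Leukemia Net criteria. Assessed in peripheral blood and bone marrow, with imaging added for extramedullary disease. Efficacy cut-off 12 March 2015.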
# PLK2 = settings: compared with PLK1; cited from earlier work
# [2] = test system: Japanese patients with acute myeloid leukemia; test: Electrocardiogram QTcF assessment; type: in vivo, human
# [3] = test system: Japanese patients with acute myeloid leukemia; test: Adverse events graded by CTCAE version 3.0; type: in vivo, human; settings: for Blood creatinine increased, all grades, patients / Decreased appetite, all grades, patients / Decreased appetite, grade 3, patients / Epistaxis, all grades, patients / Fatigue, all grades, patients / Febrile neutropenia, all grades, patients / Febrile neutropenia, grade 3, patients / Hyperuricemia, all grades, patients / Hypoalbuminemia, all grades, patients / Hypokalemia, all grades, patients / Hypokalemia, grade 3, patients / Infection, all grades, patients / Infection, grade 3, patients / Nausea, all grades, patients / Neutropenia, all grades, patients / Neutropenia, grade 4, patients / Pyrexia, all grades, patients / Sepsis, all grades, patients / Sepsis, grade 3, patients / Stomatitis, all grades, patients / Vomiting, all grades, patients / Rash, all grades, patients / Hypokalemia, grade 4, patients: irrespective of relationship
# Procedure, shortened: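 Adults with relapsed/refractory or untreated AML unfit for standard induction, ECOG ≤2. Test compound given as a 2-h IV drip infusion on days 1 and 15 of 28-day cycles, at 350, 400 or 450 mg per administration. AEs from all cycles graded by CTCAE v3.0 and tabulated per dose cohort by MedDRA system organ class, preferred term and grade, with drug causality assigned. Safety cut-off 6 June 2014.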
# [4] = all cohorts (N = 19), all grades
# [5] = all cohorts (N = 19), all treatment cycles
smiles,measurement,setting,value
CC[C@@H]1C(=O)N(C)c2cnc(Nc3ccc(C(=O)N[C@H]4CC[C@H](N5CCN(CC6CC6)CC5)CC4)cc3OC)nc2N1C(C)C [Volasertib],"Best overall response CR, patients",[1]; 350 mg (n = 7),1 n
same,"Best overall response PD, patients",[1]; 350 mg (n = 7),3 n
same,"Best overall response SD, patients",[1]; 350 mg (n = 7),3 n
same,Patients with CR/CRi,[1]; 350 mg (n = 7),1 n
same,"Best overall response CR, patients","[1]; 350 mg (n = 7), listed as volasertib",One of seven patients
same,"Remission duration, median (range)","[1]; 350 mg, 1 patient with CR/CRi",358 days
same,"Best overall response CRi, patients",[1]; 400 mg (n = 4),2 n
same,"Best overall response SD, patients",[1]; 400 mg (n = 4),2 n
same,Patients with CR/CRi,[1]; 400 mg (n = 4),2 n
same,"Best overall response CRi, patients","[1]; 400 mg (n = 4), listed as volasertib",two of four patients
same,"Remission duration, median (range)","[1]; 400 mg, 2 patients with CR/CRi",72 (70–74) days
same,"Best overall response CR, patients",[1]; 450 mg (n = 8),2 n
same,"Best overall response CRi, patients",[1]; 450 mg (n = 8),1 n
same,"Best overall response PD, patients",[1]; 450 mg (n = 8),1 n
same,"Best overall response PR, patients",[1]; 450 mg (n = 8),1 n
same,"Best overall response SD, patients",[1]; 450 mg (n = 8),3 n
same,Patients with CR/CRi,[1]; 450 mg (n = 8),3 n
same,"Remission duration, median (range)","[1]; 450 mg, 3 patients with CR/CRi",96 (56–262) days
same,"Best overall response CR, patients",[1]; Total (N = 19),3 n
same,"Best overall response CR, share of patients",[1]; Total (N = 19),15.8%
same,"Best overall response CRi, patients",[1]; Total (N = 19),3 n
same,"Best overall response CRi, share of patients",[1]; Total (N = 19),15.8%
same,"Best overall response PD, patients",[1]; Total (N = 19),4 n
same,"Best overall response PD, share of patients",[1]; Total (N = 19),21.1%
same,"Best overall response PR, patients",[1]; Total (N = 19),1 n
same,"Best overall response PR, share of patients",[1]; Total (N = 19),5.3%
same,"Best overall response SD, patients",[1]; Total (N = 19),8 n
same,"Best overall response SD, share of patients",[1]; Total (N = 19),42.1%
same,"Patients achieving best response of CR, CRi or PR",[1]; Total (N = 19),36.8%
same,Patients with CR/CRi,[1]; Total (N = 19),6 n
same,"Remission duration, median (range)","[1]; Total, 6 patients with CR/CRi",85 (56–358) days
same,"Remission duration, median (range)","[1]; Total, 6 patients with CR/CRi, listed as volasertib",85 days
same,"Patients achieving best response of CR, CRi or PR",[1]; out of 19 treated patients,7 patients
same,Duration for which CR was maintained in one patient,"[1]; person, primary refractory M2 de novo AML, complex karyotype, CR after cycle 3",358 days
same,Inhibition of PLK2,PLK2,to a lesser extent
same,Patients with >60 ms QTcF increase at end of infusion versus prior to infusion,[2]; 450 mg cohort 3 only,two patients
same,QTcF intervals >500 ms,[2]; all cohorts,No QTcF intervals >500 ms were reported
same,Time of maximum increase in mean QTcF interval after start of infusion,[2]; all dose cohorts,2 h
same,Clinically relevant abnormalities in cardiologic assessment,"[2]; any cohort, during treatment",No patients in any cohort developed clinically relevant abnormalities
same,Time by which mean QTcF returned to near baseline,"[2]; post-dosing, all dose cohorts",≤ 24 h
same,"Blood creatinine increased, all grades, patients",[3]; 350 mg (n = 7),1 n
same,"Decreased appetite, all grades, patients",[3]; 350 mg (n = 7),5 n
same,"Decreased appetite, grade 3, patients",[3]; 350 mg (n = 7),1 n
same,"Epistaxis, all grades, patients",[3]; 350 mg (n = 7),1 n
same,"Fatigue, all grades, patients",[3]; 350 mg (n = 7),1 n
same,"Febrile neutropenia, all grades, patients",[3]; 350 mg (n = 7),5 n
same,"Febrile neutropenia, grade 3, patients",[3]; 350 mg (n = 7),5 n
same,"Hyperuricemia, all grades, patients",[3]; 350 mg (n = 7),3 n
same,"Hypoalbuminemia, all grades, patients",[3]; 350 mg (n = 7),2 n
same,"Hypokalemia, all grades, patients",[3]; 350 mg (n = 7),3 n
same,"Hypokalemia, grade 3, patients",[3]; 350 mg (n = 7),1 n
same,"Infection, all grades, patients",[3]; 350 mg (n = 7),2 n
same,"Infection, grade 3, patients",[3]; 350 mg (n = 7),2 n
same,"Nausea, all grades, patients",[3]; 350 mg (n = 7),1 n
same,"Neutropenia, all grades, patients",[3]; 350 mg (n = 7),1 n
same,"Neutropenia, grade 4, patients",[3]; 350 mg (n = 7),1 n
same,"Pyrexia, all grades, patients",[3]; 350 mg (n = 7),2 n
same,"Sepsis, all grades, patients",[3]; 350 mg (n = 7),2 n
same,"Sepsis, grade 3, patients",[3]; 350 mg (n = 7),2 n
same,"Stomatitis, all grades, patients",[3]; 350 mg (n = 7),2 n
same,"Vomiting, all grades, patients",[3]; 350 mg (n = 7),1 n
same,Patients reporting grade 4 AE,"[3]; 350 mg cohort 1, neutropenia and thrombocytopenia",one of seven patients
same,"Blood creatinine increased, all grades, patients",[3]; 400 mg (n = 4),2 n
same,"Decreased appetite, all grades, patients",[3]; 400 mg (n = 4),1 n
same,"Epistaxis, all grades, patients",[3]; 400 mg (n = 4),2 n
same,"Fatigue, all grades, patients",[3]; 400 mg (n = 4),3 n
same,"Febrile neutropenia, all grades, patients",[3]; 400 mg (n = 4),3 n
same,"Febrile neutropenia, grade 3, patients",[3]; 400 mg (n = 4),3 n
same,"Nausea, all grades, patients",[3]; 400 mg (n = 4),2 n
same,"Neutropenia, all grades, patients",[3]; 400 mg (n = 4),1 n
same,"Neutropenia, grade 4, patients",[3]; 400 mg (n = 4),1 n
same,"Rash, all grades, patients",[3]; 400 mg (n = 4),4 n
same,"Sepsis, all grades, patients",[3]; 400 mg (n = 4),1 n
same,"Sepsis, grade 3, patients",[3]; 400 mg (n = 4),1 n
same,"Stomatitis, all grades, patients",[3]; 400 mg (n = 4),1 n
same,"Vomiting, all grades, patients",[3]; 400 mg (n = 4),1 n
same,Patients reporting grade 4 AE,"[3]; 400 mg cohort 2, neutropenia and thrombocytopenia",two of four patients
same,"Decreased appetite, all grades, patients",[3]; 450 mg (n = 8),2 n
same,"Decreased appetite, grade 3, patients",[3]; 450 mg (n = 8),2 n
same,"Epistaxis, all grades, patients",[3]; 450 mg (n = 8),2 n
same,"Fatigue, all grades, patients",[3]; 450 mg (n = 8),1 n
same,"Febrile neutropenia, all grades, patients",[3]; 450 mg (n = 8),7 n
same,"Febrile neutropenia, grade 3, patients",[3]; 450 mg (n = 8),6 n
same,"Hypoalbuminemia, all grades, patients",[3]; 450 mg (n = 8),1 n
same,"Hypokalemia, all grades, patients",[3]; 450 mg (n = 8),2 n
same,"Hypokalemia, grade 4, patients",[3]; 450 mg (n = 8),1 n
same,"Infection, all grades, patients",[3]; 450 mg (n = 8),1 n
same,"Nausea, all grades, patients",[3]; 450 mg (n = 8),4 n
same,"Neutropenia, all grades, patients",[3]; 450 mg (n = 8),1 n
same,"Neutropenia, grade 4, patients",[3]; 450 mg (n = 8),1 n
same,"Pyrexia, all grades, patients",[3]; 450 mg (n = 8),2 n
same,"Rash, all grades, patients",[3]; 450 mg (n = 8),3 n
same,"Sepsis, all grades, patients",[3]; 450 mg (n = 8),2 n
same,"Sepsis, grade 3, patients",[3]; 450 mg (n = 8),2 n
same,"Stomatitis, all grades, patients",[3]; 450 mg (n = 8),2 n
same,"Vomiting, all grades, patients",[3]; 450 mg (n = 8),2 n
same,Patients reporting grade 4 AE,"[3]; 450 mg cohort 3, neutropenia, hypokalemia and abnormal liver function test",three of eight patients
same,"Blood creatinine increased, all grades, patients",[3]; Total (N = 19),3 n
same,"Decreased appetite, all grades, patients",[3]; Total (N = 19),8 n
same,"Decreased appetite, grade 3, patients",[3]; Total (N = 19),3 n
same,"Epistaxis, all grades, patients",[3]; Total (N = 19),5 n
same,"Fatigue, all grades, patients",[3]; Total (N = 19),5 n
same,"Febrile neutropenia, all grades, patients",[3]; Total (N = 19),15 n
same,"Febrile neutropenia, grade 3, patients",[3]; Total (N = 19),14 n
same,"Hyperuricemia, all grades, patients",[3]; Total (N = 19),3 n
same,"Hypoalbuminemia, all grades, patients",[3]; Total (N = 19),3 n
same,"Hypokalemia, all grades, patients",[3]; Total (N = 19),5 n
same,"Hypokalemia, grade 3, patients",[3]; Total (N = 19),1 n
same,"Hypokalemia, grade 4, patients",[3]; Total (N = 19),1 n
same,"Infection, all grades, patients",[3]; Total (N = 19),3 n
same,"Infection, grade 3, patients",[3]; Total (N = 19),2 n
same,"Nausea, all grades, patients",[3]; Total (N = 19),7 n
same,"Neutropenia, all grades, patients",[3]; Total (N = 19),3 n
same,"Neutropenia, grade 4, patients",[3]; Total (N = 19),3 n
same,"Pyrexia, all grades, patients",[3]; Total (N = 19),4 n
same,"Rash, all grades, patients",[3]; Total (N = 19),7 n
same,"Sepsis, all grades, patients",[3]; Total (N = 19),5 n
same,"Sepsis, grade 3, patients",[3]; Total (N = 19),5 n
same,"Stomatitis, all grades, patients",[3]; Total (N = 19),5 n
same,"Vomiting, all grades, patients",[3]; Total (N = 19),4 n
same,"Decreased appetite, frequency",[3]; [4],42.1%
same,"Epistaxis, frequency",[3]; [4],26.3%
same,"Fatigue, frequency",[3]; [4],26.3%
same,"Febrile neutropenia, frequency",[3]; [4],78.9%
same,"Hypokalemia, frequency",[3]; [4],26.3%
same,"Nausea, frequency",[3]; [4],36.8%
same,"Pyrexia, frequency",[3]; [4],21.1%
same,"Rash, frequency",[3]; [4],36.8%
same,"Sepsis, frequency",[3]; [4],26.3%
same,"Stomatitis, frequency",[3]; [4],26.3%
same,"Vomiting, frequency",[3]; [4],21.1%
same,Patients reporting CTCAE of grade ≥3,[3]; [5],94.7%
same,Patients reporting at least one AE irrespective of cause,[3]; [5],19 patients
same,Patients reporting at least one drug-related AE,[3]; [5],19 patients
